# Screens as filed in PubChem BioAssay.
# dFosB act: activators of mouse delta FosB homodimer | activation, % at 25 µM | purified delta FosB, TAMRA-CDK5 oligo fluorescence polarization; percent of positive-control signal above neutral wells | AID 493131 | P13346 | 340,000 compounds, 0.99% hits;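 active = mean activation above about 17%, with every replicate also reaching it, limit read from the data, passing the limit was not always enough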
# CAL PDZ FP-1: inhibitors of human CAL PDZ peptide binding. inhibition, % at 20 µM. 330,000 compounds, 0.02% hits. AID 504414. Q9HD26. purified CAL PDZ, TMR-peptide fluorescence polarization, 1 h;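 active = highest replicate inhibition of at least 40%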;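 note: plate controls were DMSO neutral control wells for no effect and unlabeled competitor peptide control wells for full effect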
#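 Material – purified CerCALP PDZ construct · Detection – FP readout, S and P plane fluorescence · Measure – percent inhibition from loss of millipolarization · Controls – unlabelled peptide for full inhibition, DMSO wells as neutral · Probe or stimulus – TMR-labelled reporter peptide T*-PRC34 bound in PDZ groove · Times – 1 h at RT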
# PKA-R2B activ: PKA-R2B complex activation | PKA-R2B holoenzyme dissociation, Cy5-IP20 fluorescence polarization; R2B truncated from residue 108, S112A mutant; 0% DMSO only, 100% 113 µM cGMP | 340,000 compounds, 0.079% hits | activation, % at 11.4 µM | P22694+P31323 | AID 504700;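 active = activation above a cutoff set at the mean over all compounds plus 3 SD, cut at about 18% in these data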;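 note: higher means more holoenzyme dissociation and a rise in polarization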
# PKA-R1A act: activators of PKA-R1A complex; P00514+P68181; PKA-R1A dissociation, Cy5-IP20 fluorescence polarization; scaled: DMSO 0%, 113 µM cGMP 100%; activation, % at 11.4 µM; 340,000 compounds, 0.083% hits;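 active = percent activation above the mean of all tested compounds plus 3 SD, cut at about 19% in these data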;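 note: higher means more PKAc released from R1A so a rise in polarization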
# NTR1 agonist: NTR1 (human) agonism; AID 493036; P30989; 330,000 compounds, 0.17% hits; NTR1-U2OS beta-arrestin-GFP spot imaging, agonist mode; activation, % at 20 µM;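 active = activation at or above 40% of the spot to cytoplasm intensity ratio, with at least 20 cells analyzed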;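 note: 0% = DMSO without peptide and 100% = 100 nM NTR1 peptide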
# Target sequence (P30989 whole entry, looked up): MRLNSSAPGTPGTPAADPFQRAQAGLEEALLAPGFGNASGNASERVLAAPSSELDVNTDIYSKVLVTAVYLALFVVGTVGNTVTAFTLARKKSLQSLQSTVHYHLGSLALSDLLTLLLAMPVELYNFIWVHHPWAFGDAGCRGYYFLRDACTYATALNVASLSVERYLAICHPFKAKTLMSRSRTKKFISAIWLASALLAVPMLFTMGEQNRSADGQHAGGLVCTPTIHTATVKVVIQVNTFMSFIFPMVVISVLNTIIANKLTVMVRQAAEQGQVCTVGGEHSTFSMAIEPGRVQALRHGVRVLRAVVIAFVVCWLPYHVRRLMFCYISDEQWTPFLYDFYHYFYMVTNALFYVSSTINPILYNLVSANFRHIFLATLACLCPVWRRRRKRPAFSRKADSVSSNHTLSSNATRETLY
# CAL PDZ FP-2: inhibitors of human CAL PDZ peptide binding; inhibition, % at 24.9 µM; 300,000 compounds, 0.92% hits; AID 602252; Q9HD26; purified CAL PDZ, TMR-peptide fluorescence polarization, 1 h;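 active = mean inhibition of at least 30% with at least half of replicates also reaching 30%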;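 note: 0% = DMSO neutral control and 100% = excess unlabeled competitor peptide PRC23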
# * = called active by the depositor; ? = inconclusive; nt = not tested or not shown; + = active, no number; ! = not active in a repeat. Compounds with a hit are over-represented: about 2% of the library has one in this group of screens.
SMILES,dFosB act,CAL PDZ FP-1,PKA-R2B activ,PKA-R1A act,NTR1 agonist,CAL PDZ FP-2
Cc1ccc(Nc2nc(N)c([N+](=O)[O-])c(NCc3ccco3)n2)cc1,8.2,1.8,-3.3,-8.2,5.2,3.3
CN(C)CCN(C(=O)c1ccc(S(=O)(=O)N(C)c2ccccc2)cc1)c1nc2cc3c(cc2s1)OCCO3,47.4*,-2.2,-4.5,-0.5,-0.8,-2.4
NC(=O)c1ccccc1NC(=O)c1cc(S(=O)(=O)N2CCCCC2)ccc1N1CCOCC1,-7.6,-0.2,4.9,-7.1,-1.4,nt
COCC(C)n1c(C)cc(C(=O)Cn2nc(C(=O)O)c3ccccc3c2=O)c1C (centres undefined),4.2,-0.9,-11.6,-10.9,1.1,37.4*
COc1ccccc1C(=O)NC(=O)COC(=O)C1CC1C (centres undefined),-3.6,0.4,-9.8,13.2,-0.1,-1.3
Cc1ccccc1[C@]1(C)ON(c2ccccc2C(F)(F)F)C1=O,nt,nt,nt,nt,15.9,nt
CCC1CCCCN1CC(=O)c1c(C)[nH]c2cc(C)ccc12 (centres undefined),-4.8,0.2,5.5,1.2,-1.0,-3.6
COc1cc(N(C)C)ccc1C=c1c2ccccc2n2c1cc(-c1ccccc1)[n+]2C,234.5*,37.9,-2.8,-3.4,nt,-14.7
COc1ccc(OC)c(NC(=O)CSc2nccn2Cc2ccco2)c1,-11.7,-1.0,5.2,-7.7,0.0,0.4
Cc1ccc(NC(=S)N(CCCN2CCCC2)Cc2cccn2Cc2ccc(Cl)cc2)cc1C,31.6*,-2.4,-5.7,2.7,26.8,78.9*
S=C(NCCc1ccccc1)N1CCN(Cc2ccc(Cl)c(Cl)c2)CC1,0.7,-1.3,6.0,8.3,8.6,11.1
COCCN(C(=O)C1CCC1)c1c(N)n(CC(C)C)c(=O)[nH]c1=O,-2.5,-0.6,-2.9,3.6,-1.1,-3.7
CCCC1(c2ccsc2)NC(=O)NC1=O (centres undefined),-2.2,-0.6,6.4,-2.3,nt,-2.1
CCN(CC(=O)Nc1c(F)cccc1F)C(=O)C1CC(=O)N(CCc2ccccc2)C1 (centres undefined),2.1,-1.8,-22.8,-5.0,0.1,-3.7
COc1ccc(OC)c2sc(N3CCc4ccccc4C3)nc12,-6.0,-1.2,-10.4,-3.4,8.6,32.8*
COc1ccc(CN2C(=O)C(CC(=O)NCCN3CCOCC3)CC(C(=O)N3CCOCC3)=C2C)cc1 (centres undefined),nt,nt,-3.5,3.9,nt,nt
C[C@H]1CN([C@@H](C)CO)C(=O)c2cc(Br)cnc2O[C@@H]1CN(C)S(=O)(=O)c1ccccc1,nt,nt,-6.5,6.0,nt,nt
O=C(CCn1cnnn1)Nc1ccc(Cl)cc1Cl,3.3,-1.2,-3.7,-5.3,-0.2,86.4*
Cc1cc2occ(CC(=O)N(C)CC(=O)Nc3ccccc3C(F)(F)F)c2cc1C,-10.7,-0.5,-5.2,5.0,0.1,-0.4
COc1c(O)cccc1[C@@H](O)C1CCN(CCc2ccc(F)cc2)CC1,-3.7,-0.7,-0.2,3.7,-3.9,-3.6
CC(=C/c1ccccc1)/C=N/NC(=O)c1nnn(-c2nonc2N)c1CN1CCC(C)CC1,-11.5,-0.3,-1.5,2.6,8.7,-6.1
Cc1c(C(=O)N2CCOCC2)c(S(=O)(=O)Nc2cccc(C#N)c2)c(C)n1C,-1.6,-0.2,1.2,-2.7,-1.0,68.0*
CCOC(=O)C1=C(C)NC(=O)NC1c1cc(Br)c(O)c(OC)c1 (centres undefined),-1.5,nt,-1.6,0.8,2.1,-1.4
O=C(Nc1cccc2ccccc12)c1ccc(F)cc1,-3.1,-0.6,-2.5,0.9,-0.6,51.8*
CSc1nc(-c2ccc(N(C)C)cc2)c(C#N)c(=O)n1C,-9.6,0.8,-2.2,-6.0,-1.4,nt
SMILES,dFosB act,CAL PDZ FP-1,PKA-R2B activ,PKA-R1A act,NTR1 agonist,CAL PDZ FP-2
CN(CC(=O)Nc1ccccc1Br)C(=O)COc1ccc2ccccc2c1,-12.0,-0.6,-7.6,-7.2,2.4,0.3
NC(=O)c1cc([N+](=O)[O-])ccc1NCc1ccc(C(=O)O)cc1,-5.5,-1.2,3.1,1.9,-1.3,-3.9
CC(=O)OCC(=O)[C@@]1(O)CC[C@H]2[C@@H]3CCC4=CC(=O)CC[C@]4(C)[C@H]3[C@@H](O)C[C@@]21C,-0.9,0.3,-15.0,-5.2,-0.4,-3.7
CC(=O)Nc1ccc(NC(=O)COC(=O)COc2ccc3ccccc3c2)cc1,?,-0.4,12.3,-10.1,-1.2,104.7*
CC[n+]1ccc(/C=C/c2ccc(N(C)C)cc2)c2ccccc21,47.1*,0.2,6.6,8.7,nt,2.8
CCc1ccc(Nc2nnc(SCC(=O)c3c(N)n(C4CC4)c(=O)[nH]c3=O)s2)cc1,-0.1,-0.9,-1.6,-8.0,8.2,-1.5
O=C(O)CC(CC(=O)Nc1ccc(Oc2ccccc2)cc1)c1ccccc1 (centres undefined),-5.1,-0.9,-1.3,5.6,-0.5,-1.5
CCc1ccc(-c2nc(CS(=O)CC(=O)NCc3ccccc3)c(C)o2)cc1 (centres undefined),-14.4,-1.1,0.5,0.3,0.2,70.6*
NC(=S)N=Nc1c(O)n(C2OC(=O)c3ccccc32)c2ccccc12 (centres undefined),26.2*,0.8,-2.1,-3.3,0.7,-3.6
Cc1ccc(/C=N/Nc2cc(C)nc(NCc3ccccc3)n2)cc1,54.6*,-0.9,-8.2,-2.0,24.7,-5.3
Fc1ccc(CN2CCN(C(=S)NCCc3ccccc3)CC2)c(Cl)c1,-3.3,-0.2,5.0,-6.8,4.0,34.5*
CN(C)c1cccc(C(=O)NNC(=O)CN2C(=O)C3CC=CCC3C2=O)c1 (centres undefined),-3.2,-0.3,-3.1,0.7,0.9,nt
CCc1cccc(NC(=O)COC(=O)C2COc3ccccc3O2)c1 (centres undefined),nt,nt,-0.5,-5.0,nt,nt
C[C@H]1CN([C@@H](C)CO)S(=O)(=O)c2ccc(Br)cc2O[C@H]1CN(C)S(=O)(=O)c1ccccc1,nt,nt,12.6,-10.1,nt,nt
COCCCNC(=O)C1CCC(=O)N(c2ccc3c(c2)OCO3)C1c1ccc(OC)cc1 (centres undefined),1.8,0.9,5.3,10.4,0.6,+
COc1ccc(/C=C2\SC(=S)N(CCC(=O)NCCc3ccc(O)cc3)C2=O)cc1,38.4*,-2.8,2.1,-14.6,1.2,-5.7
Cc1ccc(NC(=O)c2ccc(S(=O)(=O)N3CCCCCC3)cc2)nc1,-8.0,-3.8,-1.4,-4.2,0.9,1.4
CC[n+]1ccccc1/C=C/c1ccc(N(C)C)cc1,-3.2,-2.8,2.9,0.5,nt,-4.2
COc1ccccc1OCCNC(=O)c1ccc(Br)cc1,-3.4,nt,5.5,-0.3,0.2,32.9*
